Shown are actives, neighbours in structure and some others; about 1.7% of the full set was active somewhere.
NTR1 ag – agonists of human NTR1, primary screen, imaging, U2OS cells, beta-arrestin-GFP, high content. Neurotensin receptor type 1 (Homo sapiens), P30989. NTR1-U2OS beta-arrestin-GFP spot imaging, agonist mode. activation, % at 20 µM. 330,000 tested, 0.17% active;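 active means activation at or above 40% of the spot to cytoplasm intensity ratio, with at least 20 cells analyzed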;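 further: 0% = DMSO without peptide and 100% = 100 nM NTR1 peptide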
Target sequence (P30989 whole entry, looked up): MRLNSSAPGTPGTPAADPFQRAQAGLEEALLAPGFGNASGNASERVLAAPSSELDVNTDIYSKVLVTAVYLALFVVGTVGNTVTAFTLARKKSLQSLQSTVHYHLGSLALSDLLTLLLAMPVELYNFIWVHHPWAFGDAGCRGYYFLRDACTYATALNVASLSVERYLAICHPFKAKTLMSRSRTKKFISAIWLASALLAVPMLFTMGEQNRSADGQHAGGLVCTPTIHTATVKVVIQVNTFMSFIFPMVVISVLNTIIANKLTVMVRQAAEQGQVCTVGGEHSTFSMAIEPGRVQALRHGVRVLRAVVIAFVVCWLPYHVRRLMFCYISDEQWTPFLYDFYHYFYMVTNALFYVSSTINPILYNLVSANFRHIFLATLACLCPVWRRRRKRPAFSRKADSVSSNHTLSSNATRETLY
SR-BI uptake up – activators of SR-BI mediated DiI-HDL uptake, primary screen, ldlA[mSR-BI] CHO cells, DiI fluorescence. 3 h; 100 = double the neutral-control signal. activation, % at 12.5 µM. 320,000 tested, 0.096% active. AID 504775, 2011;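 active means mean replicate activation of at least 60% and every replicate at or above 60%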;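 further: 0% = median plate neutral-control signal and 100% = twice that signal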
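Test system: SR-BI-overexpressing, LDLR-lacking CHO cells; Medium: Ham's F12 with 0.5% BSA, HEPES 25 mM, pH 7.4; Schedule: 3 h, 37 °C; Technique: bottom-read fluorescence, 550/595 nm.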
SR-BI HDL uptake – inhibitors of SR-BI mediated HDL lipid uptake, primary screen, ldlA[mSR-BI] cells, fluorescence, single point; Scavenger receptor class B member 1 (Mus musculus), Q61009; ldlA[mSR-BI] CHO cells, DiI-HDL uptake fluorescence, 3 h; inhibition, % at 12.5 µM; 320,000 tested, 0.96% active;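 active means mean replicate inhibition of at least 70% and a set share of replicates each scoring 70 or more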;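 further: 0% = median of neutral control wells and 100% = median of positive control wells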
Vif inh – HIV Vif self-association inhibitors, primary screen, imaging, HEK293T, single point; HEK293T cells, Vif self-association by quenched fluorescence, 24 h; inhibition, % at 7.49 µM; 340,000 tested, 0.35% active; in the data active means inhibition above about 50%, passing the limit was not always enough
CaV13 FRET inh – Disruptors of the CACNA1D IQ motif to Ca2+-dependent inactivation inhibitor domain association, primary screening, Förster resonance energy transfer in intact living …; 340,000 tested, 0.098% active; HEK cells, CFP/YFP FRET ICDI-IQ, plate reader, 10 min; percent FRET-ratio fall versus neutral wells; inhibition, % at 12.3 µM;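 active means mean replicate inhibition of at least 30% and at least 1% of replicates passing that level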;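 further: 0% = median of the neutral control wells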
V-ATPase pHluor – regulators of yeast V-ATPase proton pumping, primary screen, pHLuorin cytosolic pH fluorescence; 350,000 tested, 0.37% active; S. cerevisiae; response, % at 10 µM; in the data active means response mostly above about 7.3%, no sharp cut-off; inactive means mostly below about 5.4%; further: actives read high
* hit, by the source's call; x = no result given; + = active, no number; ! = not active in a repeat.

SMILES | NTR1 ag | SR-BI uptake up | SR-BI HDL uptake | Vif inh | CaV13 FRET inh | V-ATPase pHluor
Cc1cccn2c(=O)c3cc(C(=O)NCCN4CCOCC4)c(=N)n(CCCN4CCOCC4)c3nc12 | 1 | x | x | 7 | 16 | -2
O=C1C(Nc2cccc(O)c2)=C(N2CCCCC2)C(=O)c2ccccc21 | 0 | -47 | 47 | -4 | -6 | -4
CCCCN1C(=O)C(=O)N(CC(=O)N2CCN(c3ccccc3)CC2)C1=O | 1 | 12 | -12 | -13 | -6 | -1
CCCCOc1ccccc1C1C(C(=O)OC)=CN(CC)C=C1C(=O)OC | 0 | 10 | -10 | -17 | x | -3
CC1=C(C(=O)N2CCN(c3cc(C)ccc3C)CC2)C2(CCCCC2)OC1=O | 2 | 17 | -17 | 14 | 47* | 2
Cc1ccc(-c2nn3c(C)nnc3c3ccccc23)cc1S(=O)(=O)NCc1ccccc1 | -1 | 4 | -4 | 87* | -6 | 5
COc1cc(CN2CCN(C(=O)c3ccc(-c4ccccc4)cc3)CC2)cc(OC)c1OC | 1 | -84 | 84* | -1 | -6 | -3
C=CCN(c1ccccc1)S(=O)(=O)c1cccc(C(=O)Nc2ccncc2)c1 | 5 | -22 | 22 | -26 | -1 | 4
CCN1CCN(Cc2ccc(NC(=O)c3ccc(C)c(NC(=O)C(=O)c4c[nH]c5ccccc45)c3)cc2C(F)(F)F)CC1 | 41*! | -3 | 3 | -9 | -5 | 4
Cc1ccc(NC(=O)C2CCN(S(=O)(=O)c3ccc4c(c3)OCCO4)CC2)nc1 | 1 | -2 | 2 | -10 | -5 | -4
C[C@H](CO)N1C[C@H](C)[C@@H](CN(C)Cc2ccc(Oc3ccccc3)cc2)Oc2cc(Br)ccc2S1(=O)=O | x | x | x | 11 | -7 | 4
Nc1ccc(C(=O)Nc2ccccc2C(=O)O)cc1 | -2 | 85* | -85 | 1 | -5 | 4
COc1cc(C(=O)NCCc2cn3ccc(C)cc3n2)cc(OC)c1OC | 3 | -4 | 4 | 96* | -7 | 5
O=C(O)c1cccc(OS(=O)(=O)c2cc(Br)ccc2Br)c1 | -2 | 35 | -35 | -2 | -5 | 0
COCCCNC(=O)C1CCC(CNS(=O)(=O)c2ccc(Cl)cc2)CC1 (stereo not given) | 0 | 5 | -5 | -8 | -4 | 2
O=C(OCc1nnc(-c2ccc([N+](=O)[O-])cc2)o1)c1ccc(F)c(S(=O)(=O)N2CCOCC2)c1 | 2 | -36 | 36 | 10 | -6 | 17*
CCCn1c(=O)c(C(=O)Nc2ncccc2O)c(O)c2ccccc21 | -1 | 3 | -3 | 58* | -5 | -5
CCc1ccccc1NC(=O)CC1S/C(=N\c2nccs2)N(CC)C1=O (stereo not given) | -1 | -63 | 63 | 0 | x | 1
COc1cc([N+](=O)[O-])ccc1-c1ccc(/C=N\n2cnnc2)o1 | 1 | -15 | 15 | 177* | -99 | -3
CCOC(=O)C[C@@H](C#N)NC(=O)[C@@H]1CCCN1C(=O)[C@@H](NC(=O)c1ccc(N)c(Cl)c1)C(C)(C)C | x | x | x | 76* | -5 | x
O=C(NC(Cc1c[nH]c2ccccc12)C(=O)N/N=C/c1cccnc1)c1cccs1 (stereo not given) | 1 | 8 | -8 | -7 | -4 | 3
Cn1cnc(S(=O)(=O)Nc2ccc(OC(F)(F)F)cc2)c1 | -1 | 11 | -11 | 0 | + | 3
COC(=O)C1CCN(C(=O)CN2C(=O)NC(CC(C)C)C2=O)CC1 (stereo not given) | 1 | 4 | -4 | 13 | -2 | -2
C[C@H]1CN([C@@H](C)CO)C(=O)CCCn2nncc2CO[C@@H]1CN(C)C(=O)c1ccc2ccn(C)c2c1 | x | x | x | -2 | -7 | 0
COc1ccc(C(=O)Nc2cc(C)nn2-c2nc3ccccc3[nH]2)c(OC)c1 | 23 | -75 | 75* | -8 | -2 | -3
COc1ccc(C(=O)Nc2nc(CC(=O)NCCc3ccccc3)cs2)cc1 | 1 | -42 | 42 | 1 | -5 | -2
C[C@@H]1CN([C@@H](C)CO)C(=O)CCCn2cc(nn2)CO[C@H]1CN(C)C(=O)Nc1cccc2ccccc12 | x | x | x | x | -10 | x
